# Laboratory results: ChEMBL document CHEMBL4689842, “EUbOPEN Chemogenomics Library wave 1” (2021)
# “And” between values parts separate entries of the source, which are not always exact repeats. Identical values can stand only once.
# Experiments:
# Type in all cases: toxicity, cell-based
# Fibroblast = assay: Incucyte cell viability with human fibroblast; details: 10 µM, compound concentration 10 uM; note: filed as whole numbers so only -1 and 0 and 1 occur
# U2OS [1] = assay: Multiplex assay against U2OS; details: human
# Outline: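 Imaging took place on a CQ1 microscope at 37°C and 5% CO2 once compound had been added to live cells stained at seeding with Hoechst33342, BioTracker Green Microtubule Cytoskeleton Dye, MitoTracker Red and Annexin V Alexa Fluor 680. CellPathfinder machine-learning gating classed cells as Hoechst high-intensity objects or normal cells, classed normal cells as having healthy, pyknosed or fragmented nuclei, and classed pyknosed cells as mitotic or apoptotic. Tubulin, mitochondrial-mass and membrane-permeability phenotypes are per cents of the healthy-nucleus cells.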
# U2OS [2] = assay: Incucyte cell viability with U2OS; details: human, 10 µM, compound concentration 10 uM; note: filed as whole numbers so only -1 and 0 and 1 occur
# HEK-293T = assay: Incucyte cell viability with HEK293T; details: human, 10 µM, compound concentration 10 uM; note: filed as whole numbers so only -1 and 0 and 1 occur
# [3] = 0 h, replicate number 1, timepoint 0 hours
# [4] = 6 h, replicate number 1, timepoint 6 hours
# [5] = 12 h, replicate number 1, timepoint 12 hours
# [6] = 18 h, replicate number 1, timepoint 18 hours
# [7] = 24 h, replicate number 1, timepoint 24 hours
# [8] = 12 h, 1 µM, compound concentration 1 uM, replicate 1
# [9] = 12 h, 1 µM, compound concentration 1 uM, replicate 2
# [10] = 12 h, 10 µM, compound concentration 10 uM, replicate 1
# [11] = 12 h, 10 µM, compound concentration 10 uM, replicate 2
# [12] = 24 h, 1 µM, compound concentration 1 uM, replicate 1
# [13] = 24 h, 1 µM, compound concentration 1 uM, replicate 2
# [14] = 24 h, 10 µM, compound concentration 10 uM, replicate 1
# [15] = 24 h, 10 µM, compound concentration 10 uM, replicate 2
# [16] = 48 h, 10 µM, compound concentration 10 uM, replicate 1
# [17] = 48 h, 10 µM, compound concentration 10 uM, replicate 2
smiles,measurement,setting,value
CC(C)Oc1ccc(C(=O)N[C@H](CNC(=O)CN(C)C)Cc2ccc(-c3cn4cccc([C@H](C)O)c4n3)cc2)cc1Cl [GSK-923295A],Growth Rate,Fibroblast; [3],0
same,Growth Rate,"Fibroblast; 0 h, replicate number 2, timepoint 0 hours",1
same,Growth Rate,Fibroblast; [4],0
same,Growth Rate,Fibroblast; [5],0
same,Growth Rate,Fibroblast; [6],0
same,Growth Rate,Fibroblast; [7],0
same,Population Apoptotic (%),U2OS [1]; [8],27%
same,Population Fragmented Nuclei (%),U2OS [1]; [8],9%
same,Population Healthy Nuclei (%),U2OS [1]; [8],75%
same,Population Hoechst High Intensity Objects (%),U2OS [1]; [8],1%
same,Population Membrane Permeable-Phenotype (%),U2OS [1]; [8],33%
same,Population Mitochondria Different-Phenotype (%),U2OS [1]; [8],23%
same,Population Mitotic Cells (%),U2OS [1]; [8],72%
same,Population Normal (%),U2OS [1]; [8],98%
same,Population Pyknosed Nuclei (%),U2OS [1]; [8],15%
same,Population Tubulin-Different-Phenotype (%),U2OS [1]; [8],14%
same,Total Cell Count,U2OS [1]; [8],253
same,Population Apoptotic (%),U2OS [1]; [9],21%
same,Population Fragmented Nuclei (%),U2OS [1]; [9],11%
same,Population Healthy Nuclei (%),U2OS [1]; [9],66%
same,Population Hoechst High Intensity Objects (%),U2OS [1]; [9],11%
same,Population Membrane Permeable-Phenotype (%),U2OS [1]; [9],29%
same,Population Mitotic Cells (%),U2OS [1]; [9],78%
same,Population Normal (%),U2OS [1]; [9],88%
same,Population Pyknosed Nuclei (%),U2OS [1]; [9],22%
same,Population Tubulin-Different-Phenotype (%),U2OS [1]; [9],19%
same,Total Cell Count,U2OS [1]; [9],153
same,Population Apoptotic (%),U2OS [1]; [10],48% and 53%
same,Population Fragmented Nuclei (%),U2OS [1]; [10],9% and 14%
same,Population Healthy Nuclei (%),U2OS [1]; [10],75% and 62%
same,Population Hoechst High Intensity Objects (%),U2OS [1]; [10],3% and 11%
same,Population Membrane Permeable-Phenotype (%),U2OS [1]; [10],31% and 19%
same,Population Mitochondria Different-Phenotype (%),U2OS [1]; [10],37% and 93%
same,Population Mitotic Cells (%),U2OS [1]; [10],51% and 46%
same,Population Normal (%),U2OS [1]; [10],96% and 88%
same,Population Pyknosed Nuclei (%),U2OS [1]; [10],15% and 23%
same,Population Tubulin-Different-Phenotype (%),U2OS [1]; [10],98% and 97%
same,Total Cell Count,U2OS [1]; [10],146 and 119
same,Population Apoptotic (%),U2OS [1]; [11],30% and 33%
same,Population Fragmented Nuclei (%),U2OS [1]; [11],32%
same,Population Healthy Nuclei (%),U2OS [1]; [11],73% and 51%
same,Population Hoechst High Intensity Objects (%),U2OS [1]; [11],2%
same,Population Membrane Permeable-Phenotype (%),U2OS [1]; [11],30% and 56%
same,Population Mitochondria Different-Phenotype (%),U2OS [1]; [11],89% and 67%
same,Population Mitotic Cells (%),U2OS [1]; [11],69% and 66%
same,Population Normal (%),U2OS [1]; [11],97%
same,Population Pyknosed Nuclei (%),U2OS [1]; [11],17% and 16%
same,Population Tubulin-Different-Phenotype (%),U2OS [1]; [11],100%
same,Total Cell Count,U2OS [1]; [11],76 and 116
same,Population Apoptotic (%),U2OS [1]; [12],24%
same,Population Fragmented Nuclei (%),U2OS [1]; [12],18%
same,Population Healthy Nuclei (%),U2OS [1]; [12],61%
same,Population Hoechst High Intensity Objects (%),U2OS [1]; [12],2%
same,Population Membrane Permeable-Phenotype (%),U2OS [1]; [12],28%
same,Population Mitochondria Different-Phenotype (%),U2OS [1]; [12],19%
same,Population Mitotic Cells (%),U2OS [1]; [12],75%
same,Population Normal (%),U2OS [1]; [12],97%
same,Population Pyknosed Nuclei (%),U2OS [1]; [12],19%
same,Population Tubulin-Different-Phenotype (%),U2OS [1]; [12],13%
same,Total Cell Count,U2OS [1]; [12],249
same,Population Apoptotic (%),U2OS [1]; [13],29%
same,Population Fragmented Nuclei (%),U2OS [1]; [13],13%
same,Population Healthy Nuclei (%),U2OS [1]; [13],72%
same,Population Hoechst High Intensity Objects (%),U2OS [1]; [13],10%
same,Population Membrane Permeable-Phenotype (%),U2OS [1]; [13],19%
same,Population Mitochondria Different-Phenotype (%),U2OS [1]; [13],22%
same,Population Mitotic Cells (%),U2OS [1]; [13],70%
same,Population Normal (%),U2OS [1]; [13],89%
same,Population Pyknosed Nuclei (%),U2OS [1]; [13],14%
same,Population Tubulin-Different-Phenotype (%),U2OS [1]; [13],15%
same,Total Cell Count,U2OS [1]; [13],136
same,Population Apoptotic (%),U2OS [1]; [14],78% and 72%
same,Population Fragmented Nuclei (%),U2OS [1]; [14],12% and 17%
same,Population Healthy Nuclei (%),U2OS [1]; [14],56% and 61%
same,Population Hoechst High Intensity Objects (%),U2OS [1]; [14],4% and 9%
same,Population Membrane Permeable-Phenotype (%),U2OS [1]; [14],45% and 40%
same,Population Mitochondria Different-Phenotype (%),U2OS [1]; [14],66% and 88%
same,Population Mitotic Cells (%),U2OS [1]; [14],21% and 27%
same,Population Normal (%),U2OS [1]; [14],95% and 90%
same,Population Pyknosed Nuclei (%),U2OS [1]; [14],31% and 20%
same,Population Tubulin-Different-Phenotype (%),U2OS [1]; [14],97%
same,Total Cell Count,U2OS [1]; [14],171 and 128
same,Population Apoptotic (%),U2OS [1]; [15],60% and 35%
same,Population Fragmented Nuclei (%),U2OS [1]; [15],33% and 11%
same,Population Healthy Nuclei (%),U2OS [1]; [15],33% and 64%
same,Population Hoechst High Intensity Objects (%),U2OS [1]; [15],6% and 2%
same,Population Membrane Permeable-Phenotype (%),U2OS [1]; [15],64% and 53%
same,Population Mitochondria Different-Phenotype (%),U2OS [1]; [15],75% and 96%
same,Population Mitotic Cells (%),U2OS [1]; [15],39% and 65%
same,Population Normal (%),U2OS [1]; [15],93% and 97%
same,Population Pyknosed Nuclei (%),U2OS [1]; [15],33% and 24%
same,Population Tubulin-Different-Phenotype (%),U2OS [1]; [15],100%
same,Total Cell Count,U2OS [1]; [15],133 and 72
same,Population Apoptotic (%),U2OS [1]; [16],66%
same,Population Fragmented Nuclei (%),U2OS [1]; [16],18%
same,Population Healthy Nuclei (%),U2OS [1]; [16],41%
same,Population Hoechst High Intensity Objects (%),U2OS [1]; [16],10%
same,Population Membrane Permeable-Phenotype (%),U2OS [1]; [16],49%
same,Population Mitochondria Different-Phenotype (%),U2OS [1]; [16],85%
same,Population Mitotic Cells (%),U2OS [1]; [16],33%
same,Population Normal (%),U2OS [1]; [16],89%
same,Population Pyknosed Nuclei (%),U2OS [1]; [16],40%
same,Population Tubulin-Different-Phenotype (%),U2OS [1]; [16],97%
same,Total Cell Count,U2OS [1]; [16],133
same,Population Apoptotic (%),U2OS [1]; [17],73%
same,Population Fragmented Nuclei (%),U2OS [1]; [17],9%
same,Population Healthy Nuclei (%),U2OS [1]; [17],43%
same,Population Hoechst High Intensity Objects (%),U2OS [1]; [17],7%
same,Population Membrane Permeable-Phenotype (%),U2OS [1]; [17],81%
same,Population Mitochondria Different-Phenotype (%),U2OS [1]; [17],96%
same,Population Mitotic Cells (%),U2OS [1]; [17],26%
same,Population Normal (%),U2OS [1]; [17],92%
same,Population Pyknosed Nuclei (%),U2OS [1]; [17],46%
same,Population Tubulin-Different-Phenotype (%),U2OS [1]; [17],100%
same,Total Cell Count,U2OS [1]; [17],86
same,Growth Rate,U2OS [2]; [3],0
same,Growth Rate,U2OS [2]; [4],0
same,Growth Rate,U2OS [2]; [5],0
same,Growth Rate,U2OS [2]; [6],0
same,Growth Rate,U2OS [2]; [7],0
same,Growth Rate,HEK-293T; [3],0
same,Growth Rate,"HEK-293T; 6 h, replicate number 2, timepoint 6 hours",0
same,Growth Rate,HEK-293T; [5],0
same,Growth Rate,HEK-293T; [6],0
same,Growth Rate,HEK-293T; [7],0
